According to ChEMBL document CHEMBL1671864, “First assessment in humans of the safety, tolerability, pharmacokinetics, and ex vivo pharmacodynamic antimalarial activity of the new artemisinin derivative artemisone” (Antimicrob Agents Chemother, 2008):
Values after ≈ are worked out from the molar mass of the structure shown.

Tests used:
Homo sapiens [1] = assay: Toxicity in healthy human assessed as occurrence of clinically relevant changes in vital signs at 40 mg, po administered daily for 3 days as two 20-mg immediate-release tablets during 10 hrs overnight fasting state; assay type: organism-based; details: in vivo
Procedure, shortened: (§1)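 Healthy Caucasian men received single ascending doses (10–40 mg solution, 80 mg tablets) or 3-day daily tablet courses, all fasting, with randomized placebo controls. Supine blood pressure, heart rate and resting 12-lead ECG were recorded before and after dosing.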

[2] = Apparent oral clearance in healthy human at 30 mg, po administered as single ascending doses as solution during 10 hrs overnight fasting state; assay type: ADME, organism-based; details: in vivo
Procedure, shortened: (§2)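 Single ascending oral doses in healthy Caucasian men, given fasted (10-h overnight) with 240 ml water: 10, 20, 30 or 40 mg as oral solution, or 80 mg as IR tablets. Parent plasma levels by LC/MS-MS over 0.25–14 h. Noncompartmental analysis: kel by terminal-phase least-squares regression, AUC extrapolated to infinity, CL/F = dose/AUC, V/F = CL/F÷kel.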

[3] = Cmax in healthy human plasma at 80 mg, po administered as four 20 mg immediate release tablets daily for 3 days during 10 hrs overnight fasting state measured after 1 day; assay type: ADME, organism-based; design: dose 80 mg, route oral
Procedure, shortened: (§3)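 Healthy Caucasian males took tablets once daily for 3 days with 240 ml water after a 10-h fast. Heparinised blood was drawn predose and at 0.25–14 h after the first and last doses. Plasma parent drug and metabolites M1–M3 were measured by LC/MS-MS (MRM, deuterated internal standard). Noncompartmental analysis gave Cmax observed, t1/2 = 0.693/kel and MRT = AUMC/AUC. Values are geometric means.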

[4] = Half life in healthy human plasma at 10 mg, po administered as single ascending doses as solution during 10 hrs overnight fasting state; assay type: ADME, organism-based
Procedure, shortened: (§4)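 Healthy Caucasian male volunteers, single oral dose with 240 ml water after a 10-h overnight fast. Heparinised venous blood was drawn predose and at 0.25–14 h. Plasma was stored frozen. Parent drug and metabolites M1–M3 were measured by LC/MS-MS (MRM, deuterated internal standard). Noncompartmental analysis gave Cmax observed, t1/2 = 0.693/kel (terminal regression) and MRT = AUMC/AUC. Values are geometric means.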

[5] = AUC in healthy human plasma at 30 mg, po administered as single ascending doses as solution during 10 hrs overnight fasting state; assay type: ADME, organism-based; design: time < 10 hr, dose 30 mg, route oral; procedure, shortened: as §2
[6] = Apparent oral clearance in healthy human at 80 mg, po administered as four 20 mg immediate release tablets daily for 3 days during 10 hrs overnight fasting state measured after 1 day; assay type: ADME, organism-based; details: in vivo
Procedure, shortened: (§5)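 Healthy Caucasian males took 40 mg (2×20-mg IR tablets) or 80 mg (4 tablets) orally daily for 3 days after a 10-h fast. Plasma parent drug was measured by LC/MS-MS from predose to 14 h after the first and third doses. Noncompartmental analysis: AUC by log-linear trapezoid extrapolated via kel, CL/F = dose/AUC, V/F = CL/F÷kel, geometric means.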

[7] = AUC in healthy human plasma at 80 mg, po administered as four 20 mg immediate release tablets daily for 3 days during 10 hrs overnight fasting state measured after 1 day; assay type: ADME, organism-based; design: dose 80 mg, time < 10 hr, route oral; procedure, shortened: as §5
[8] = Mean residence time in healthy human at 80 mg, po administered as single immediate release tablets during 10 hrs overnight fasting state; assay type: ADME, organism-based; details: in vivo
Procedure, shortened: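 Healthy Caucasian male volunteers (n=6 active, 2 placebo, randomized), single 80 mg dose as four 20-mg tablets with 240 ml water after 10-h fast. Venous lithium-heparin plasma sampled predose and 0.25–14 h; analysed by LC/MS-MS (MRM, deuterated internal standard). Noncompartmental analysis; Tmax observed directly; MRT = AUMC/AUC with extrapolation to infinity via kel.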

Plasmodium falciparum [9] = assay: Antimalarial activity against Plasmodium falciparum TM90-C2A in human plasma assessed as inhibition of hypoxanthine uptake by intraerythrocytic malaria parasites by hypoxanthine incorporation assay; assay type: functional, organism-based
Procedure, shortened: (§6)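 K1 or TM90-C2A parasites were sorbitol-synchronized and cultured in RPMI 1640. Drug was diluted in drug-free human serum (0.04–40 ng/ml) or subject plasma was diluted twofold (8–8,192). Parasites were added at 2% hematocrit, 1% parasitemia (>95% rings), and [3H]hypoxanthine uptake was measured over 48 h. IC50 or ID50 came from concentration or dilution-response curves. Equivalent concentration = ID50 × IC50.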

Homo sapiens [10] = assay: Toxicity in healthy human assessed as occurrence of changes in electrocardiogram parameters at 10 to 80 mg, po administered as single ascending doses during 10 hrs overnight fasting state; assay type: organism-based; details: in vivo; procedure, shortened: as §1
[11] = AUC in healthy human plasma at 40 mg, po administered as single ascending doses as solution during 10 hrs overnight fasting state; assay type: ADME, organism-based; design: time < 10 hr, dose 40 mg, route oral; procedure, shortened: as §2
Homo sapiens [12] = assay: Toxicity in healthy human assessed as decrease in glutamate dehydrogenase level at 80 mg, po administered daily for 3 days as four 20-mg immediate-release tablets during 10 hrs overnight fasting state measured after 2 days last post treatment; assay type: organism-based; details: in vivo, 48 h
[13] = AUC in healthy human plasma at 20 mg, po administered as single ascending doses as solution during 10 hrs overnight fasting state; assay type: ADME, organism-based; design: time < 10 hr, dose 20 mg, route oral; procedure, shortened: as §2
[14] = Tmax in healthy human plasma at 40 mg, po administered as single ascending doses as solution during 10 hrs overnight fasting state; assay type: ADME, organism-based
Procedure, shortened: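 Healthy Caucasian male volunteers, randomized within each dose group against placebo, given a single oral solution with 240 ml water after a 10-h overnight fast. Plasma sampled predose and at 0.25–14 h, quantified by LC/MS-MS (MRM, deuterated internal standard). Tmax read directly from individual noncompartmental concentration–time data.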

[15] = Cmax in healthy human plasma at 40 mg, po administered as two 20 mg immediate release tablets daily for 3 days during 10 hrs overnight fasting state measured after 1 day; assay type: ADME, organism-based; design: dose 40 mg, route oral; procedure, shortened: as §3
Plasmodium falciparum [16] = assay: Antimalarial activity against Plasmodium falciparum K1 in human plasma assessed as inhibition of hypoxanthine uptake by intraerythrocytic malaria parasites by hypoxanthine incorporation assay; assay type: functional, organism-based; procedure, shortened: as §6
[17] = Apparent oral clearance in healthy human at 40 mg, po administered as two 20 mg immediate release tablets daily for 3 days during 10 hrs overnight fasting state measured after 3 day; assay type: ADME, organism-based; details: in vivo; procedure, shortened: as §5
Homo sapiens [18] = assay: Toxicity in healthy human assessed as occurrence of clinically relevant changes in vital signs at 10 to 80 mg, po administered as single ascending doses during 10 hrs overnight fasting state; assay type: organism-based; details: in vivo; procedure, shortened: as §1
[19] = Mean residence time in healthy human at 30 mg, po administered as single ascending doses as solution during 10 hrs overnight fasting state; assay type: ADME, organism-based; details: in vivo; procedure, shortened: as §4
[20] = Apparent volume of distribution with respect to the bioavailability in healthy human at 20 mg, po administered as single ascending doses as solution during 10 hrs overnight fasting state; assay type: ADME, organism-based; details: in vivo, read-out: Vc/F; procedure, shortened: as §2
[21] = Apparent oral clearance in healthy human at 10 mg, po administered as single ascending doses as solution during 10 hrs overnight fasting state; assay type: ADME, organism-based; details: in vivo; procedure, shortened: as §2
[22] = AUC in healthy human plasma at 80 mg, po administered as single immediate release tablets during 10 hrs overnight fasting state; assay type: ADME, organism-based; design: dose 80 mg, time < 10 hr, route oral; procedure, shortened: as §2
[23] = AUC in healthy human plasma at 40 mg, po administered as two 20 mg immediate release tablets daily for 3 days during 10 hrs overnight fasting state measured after 1 day; assay type: ADME, organism-based; design: time < 10 hr, dose 40 mg, route oral; procedure, shortened: as §5
[24] = AUC in healthy human plasma at 40 mg, po administered as two 20 mg immediate release tablets daily for 3 days during 10 hrs overnight fasting state measured after 3 day; assay type: ADME, organism-based; design: dose 40 mg, time < 10 hr, route oral; procedure, shortened: as §5
[25] = AUC in healthy human plasma at 10 mg, po administered as single ascending doses as solution during 10 hrs overnight fasting state; assay type: ADME, organism-based; design: dose 10 mg, time < 10 hr, route oral; procedure, shortened: as §2

In the case of C[C@H]1[C@H](N2CCS(=O)(=O)CC2)O[C@@H]2O[C@@]3(C)CC[C@H]4[C@H](C)CC[C@@H]1[C@@]24OO3 [ARTEMIFONE], the Activity (Homo sapiens [1]) is reported as “Non-toxic”, the CL/F [2] is reported as 6960 mL/min and the Cmax [3] is reported as 155 ng/mL. The half-life [4] was 1.51 h, the AUC at 10 h [5] was 71.8 ng·h/mL and the CL/F [6] was 3880 mL/min. For the same compound, the AUC at 10 h [7] was 343 ng·h/mL, the MRT [8] was 2.64 h and the IC50 (Plasmodium falciparum [9]) was 0.64 ng/mL (≈ 1.59 nM). For the same compound, the Activity (Homo sapiens [10]) was “Non-toxic”, the AUC at 10 h [11] was 118 ng·h/mL and the Activity (Homo sapiens [12]) was “Non-toxic”. The AUC at 10 h [13] was 65.7 ng·h/mL, the Tmax [14] was 0.625 h and the Cmax [15] was 96.4 ng/mL. For the same compound, the IC50 (Plasmodium falciparum [16]) was 0.6 ng/mL (≈ 1.49 nM), the CL/F [17] was 3500 mL/min and the Activity (Homo sapiens [18]) was “Non-toxic”. The MRT [19] was 2.29 h, the Vd/F [20] was 19.1 L/kg and the CL/F [21] was 5640 mL/min. For the same compound, the AUC at 10 h [22] was 282 ng·h/mL, the AUC at 10 h [23] was 184 ng·h/mL and the AUC at 10 h [24] was 191 ng·h/mL. The AUC at 10 h [25] was 29.5 ng·h/mL.
